Results from ChEMBL document CHEMBL1148647, “Structure-activity relationship studies on a series of novel, substituted 1-benzyl-5-phenyltetrazole P2X7 antagonists” (J Med Chem, 2006).
Calls of active or inactive are those of the source.

Columns and labels:
P2X purinoceptor 7 [1] = molecular target: T1, P2X purinoceptor 7 (Homo sapiens, UniProt Q99572); experiment: Antagonist activity at human P2X7 receptor expressed in human 1321N1 cells assessed as inhibition of calcium flux by FLIPR; assay type: functional, cell-based
T1 sequence (Q99572 whole entry): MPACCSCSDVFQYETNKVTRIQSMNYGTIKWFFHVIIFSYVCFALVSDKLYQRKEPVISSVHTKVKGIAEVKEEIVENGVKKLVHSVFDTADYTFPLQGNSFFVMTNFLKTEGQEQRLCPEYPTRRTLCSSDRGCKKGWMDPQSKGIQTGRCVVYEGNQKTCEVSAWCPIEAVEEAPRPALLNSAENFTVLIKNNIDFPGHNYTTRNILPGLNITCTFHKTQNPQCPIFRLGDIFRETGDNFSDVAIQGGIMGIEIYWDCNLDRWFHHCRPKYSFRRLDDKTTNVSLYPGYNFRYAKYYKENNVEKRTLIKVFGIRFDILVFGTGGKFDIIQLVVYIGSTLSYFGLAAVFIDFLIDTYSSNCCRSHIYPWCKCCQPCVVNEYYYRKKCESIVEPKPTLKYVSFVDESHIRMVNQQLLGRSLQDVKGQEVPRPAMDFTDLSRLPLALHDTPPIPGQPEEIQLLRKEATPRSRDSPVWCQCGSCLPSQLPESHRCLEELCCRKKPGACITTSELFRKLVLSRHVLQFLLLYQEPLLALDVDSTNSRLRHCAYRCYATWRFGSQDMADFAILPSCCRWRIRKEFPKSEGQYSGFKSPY
Procedure, shortened: (§1)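 Recombinant P2X7 (human or rat) stably transfected into human 1321N1 astrocytoma cells lacking endogenous P2X receptor function. Fluo-4 calcium dye, FLIPR read-out. 5-min antagonist pretreatment, then BzATP agonist. IC50 determined.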

THP-1 [2] = experiment: Inhibition of ILbeta production in human THP1 cells; assay type: functional, cell-based
Procedure, shortened: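 Human THP-1 cells differentiated with LPS and IFNγ, then stimulated with BzATP for 30 min in presence of test compound. Released IL-1β quantified by EIA.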

P2X purinoceptor 7 [3] = molecular target: T2, P2X purinoceptor 7 (Rattus norvegicus, UniProt Q64663); experiment: Antagonist activity at rat P2X7 receptor expressed in human 1321N1 cells assessed as inhibition of calcium flux by FLIPR; assay type: functional, cell-based; procedure, shortened: as §1
T2 sequence (Q64663 whole entry): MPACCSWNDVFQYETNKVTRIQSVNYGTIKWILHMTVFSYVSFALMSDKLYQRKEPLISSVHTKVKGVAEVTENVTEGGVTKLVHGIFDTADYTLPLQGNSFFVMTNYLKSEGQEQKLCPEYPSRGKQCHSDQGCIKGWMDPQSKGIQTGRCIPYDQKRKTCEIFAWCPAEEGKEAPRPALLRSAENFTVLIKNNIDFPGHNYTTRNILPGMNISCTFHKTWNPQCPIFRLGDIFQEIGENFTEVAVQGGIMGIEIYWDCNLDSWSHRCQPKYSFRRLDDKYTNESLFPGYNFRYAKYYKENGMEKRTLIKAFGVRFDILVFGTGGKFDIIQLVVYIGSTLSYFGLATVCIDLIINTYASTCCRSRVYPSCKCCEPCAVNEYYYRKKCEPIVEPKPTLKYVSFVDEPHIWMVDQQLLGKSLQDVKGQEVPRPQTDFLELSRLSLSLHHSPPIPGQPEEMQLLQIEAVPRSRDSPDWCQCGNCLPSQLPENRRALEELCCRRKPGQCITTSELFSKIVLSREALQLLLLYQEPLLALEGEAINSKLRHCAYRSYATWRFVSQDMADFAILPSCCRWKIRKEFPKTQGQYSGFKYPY

THP-1 [4] = experiment: Ability to block pore formation in human THP1 cells assessed as inhibition of YO-PRO-1 diiodide dye uptake; assay type: functional, cell-based
Procedure, shortened: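 Differentiated human THP-1 cells stimulated with agonist BzATP for 1 h in presence of test compound. Pore formation read as inhibition of cellular uptake of the impermeable dye YO-PRO-1 diiodide.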

Rattus norvegicus [5] = experiment: Reversal of mechanical allodynia in L5/L6 spinal nerve tight ligation model of neuropathic pain in ip dosed rat; assay type: functional
Procedure, shortened: (§2)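 Spinal nerve ligation (L5/L6, Chung) done 7-14 days before testing. Antagonist given ip at 10-300 µmol/kg. Von Frey hair applied 30 min after dosing. Paw withdrawal threshold on injured (left) side compared with contralateral paw. ED50 and maximal response relative to contralateral side derived.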

[6] = Half life in rat at 10 umol/kg; assay type: ADME, organism-based; details: in vivo
Rattus norvegicus [7] = experiment: Reversal of mechanical allodynia in L5/L6 spinal nerve tight ligation model of neuropathic pain in ip dosed rat relative to control; assay type: functional; procedure, shortened: as §2
Rattus norvegicus [8] = experiment: Impairment of motor function in rat by rotarod assay up to 300 umol/kg, ip; assay type: functional, organism-based
Procedure, shortened: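 Accelerating rotarod, ip dosing up to 300 µmol/kg. Time for the animal to fall from the rod recorded.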

[9] = Oral bioavailability in rat at 10 umol/kg, ip; assay type: ADME, organism-based; details: in vivo, intraperitoneal, read-out: Activity

Row | Structure (SMILES) | IC50 (P2X purinoceptor 7 [1]) | IC50 (P2X purinoceptor 7 [3]) | IC50 (THP-1 [4]) | further results
1 | Fc1ccc(-n2nnnc2Cc2cccnc2)c(Cl)c1Cl | 25.1 nM | 100 nM | – | IC50 (THP-1 [2]): 39.8 nM
2 | Fc1cccc(-c2nnnn2Cc2cccnc2)c1C(F)(F)F | 631 nM | – | – | –
3 | c1ccc(-c2nnnn2Cc2cccnc2)cc1 | 25100 nM | – | > 10000 nM | –
4 | Clc1ccc(Cl)c(-c2nnnn2Cc2cccnc2)c1 | 15800 nM | – | > 10000 nM | –
5 | Clc1c(-c2nnnn2Cc2ccccc2)ccc(N2CCCC2)c1Cl | > 10000 nM | – | – | –
6 | Fc1ccc(-n2nnnc2Cc2cccnc2)c(Cl)c1C(F)(F)F | 20 nM | – | 158 nM | –
7 | c1ccc(Cn2nnnc2-c2ccncc2)cc1 | 31600 nM | – | – | –
8 | Cc1ncccc1Cn1nnnc1-c1cccc(Cl)c1Cl | 31.6 nM | 200 nM | 200 nM | IC50 (THP-1 [2]): 158 nM
9 | FC(F)(F)c1cccc(-c2nnnn2Cc2cccnc2)c1Cl | 12.6 nM | 63.1 nM | 158 nM | IC50 (THP-1 [2]): 79.4 nM
10 | Clc1cccc(-c2nnnn2Cc2cccnc2)c1Cl | – | 316 nM | 200 nM | ED50 (Rattus norvegicus [5]): 76 µmol/kg; half-life [6]: 1 h; IC50 (THP-1 [2]): 398 nM; Activity (Rattus norvegicus [7]): 78%; Activity (Rattus norvegicus [8]): inactive; bioavailability [9]: 19%
11 | c1ccc(Cn2nnnc2-c2cccc3cccnc23)cc1 | 25100 nM | – | – | –
12 | Cc1noc(C)c1Cn1nnnc1-c1cccc(Cl)c1Cl | 158 nM | – | 794 nM | –
13 | Clc1cccc(-c2nnnn2Cc2ccncc2)c1Cl | 794 nM | 3160 nM | 2000 nM | IC50 (THP-1 [2]): 20000 nM
14 | Cc1ccccc1Cn1nnnc1-c1cccc(C)c1C | 251 nM | – | 1260 nM | –
15 | Clc1cccc(-c2nnnn2Cc2cccnc2)c1 | 7940 nM | – | > 10000 nM | –
16 | Clc1ccc(-c2nnnn2Cc2cccnc2)c(Cl)c1Cl | 200 nM | – | 1350 nM | –
17 | Clc1ccc(-c2nnnn2Cc2cccnc2)cc1Cl | 3980 nM | – | 7940 nM | –
18 | Clc1cccc(-n2nnnc2Cc2cccnc2)c1Cl | 100 nM | – | 398 nM | –
19 | Cc1ccccc1Cn1nnnc1-c1cccc(Cl)c1Cl | 15.8 nM | 63.1 nM | 126 nM | IC50 (THP-1 [2]): 158 nM
20 | O=C(NCC12CC3CC(CC(C3)C1)C2)c1cccc(Cl)c1Cl | 63.1 nM | – | – | –
21 | Cc1nc(C)c(Cn2nnnc2-c2cccc(Cl)c2Cl)s1 | 50.1 nM | 1260 nM | 251 nM | –
22 | Clc1cccc(-c2nnnn2Cc2ccccc2)c1Cl | 39.8 nM | 79.4 nM | 501 nM | –
23 | Clc1ccccc1-c1nnnn1Cc1cccnc1 | 15800 nM | – | – | –
24 | Clc1cccc(-c2nnnn2Cc2ccccn2)c1Cl | 501 nM | – | 2000 nM | –
25 | FC(F)(F)c1cccc(-n2nnnc2Cc2cccnc2)c1Cl | 12.6 nM | 50.1 nM | 50.1 nM | IC50 (THP-1 [2]): 25.1 nM
26 | c1ccc(Cn2nnnc2-c2cccc3ncccc23)cc1 | 15800 nM | – | > 10000 nM | –
27 | Clc1cccc(-c2nnnn2CCc2cccnc2)c1Cl | 12600 nM | – | > 10000 nM | –
28 | Fc1c(-c2nnnn2Cc2cccnc2)cccc1C(F)(F)F | 63.1 nM | 79.4 nM | 501 nM | IC50 (THP-1 [2]): 501 nM
29 | Fc1ccc(-c2nnnn2Cc2cccnc2)c(Cl)c1Cl | 12.6 nM | – | 398 nM | –
30 | COc1cccc(-c2nnnn2Cc2ccccc2Cl)c1OC | 3980 nM | – | > 10000 nM | –
